From ChEMBL document CHEMBL5058577, “EUbOPEN Chemogenomics Library 2 (Multiplex)” (2022)

Test system: U2OS
Assay: Multiplex assay against U2OS
Format: toxicity, cell-based
Conditions: human
Summary of the method: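 Compound was added to live cells that had been stained at seeding with Hoechst33342, BioTracker Green Microtubule Cytoskeleton Dye, MitoTracker Red and Annexin V Alexa Fluor 680, and imaging followed on a CQ1 microscope at 37°C and 5% CO2. CellPathfinder machine-learning gating divided cells into Hoechst high-intensity objects or normal cells, normal cells into healthy, pyknosed or fragmented nuclei, and pyknosed cells into mitotic or apoptotic. Tubulin, mitochondrial-mass and membrane-permeability phenotypes are per cents of healthy-nucleus cells.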

[1] = 12 h, 1 µM, compound concentration 1 uM, replicate 1
[2] = 12 h, 1 µM, compound concentration 1 uM, replicate 2
[3] = 12 h, 10 µM, compound concentration 10 uM, replicate 1
[4] = 12 h, 10 µM, compound concentration 10 uM, replicate 2
[5] = 24 h, 1 µM, compound concentration 1 uM, replicate 1
[6] = 24 h, 1 µM, compound concentration 1 uM, replicate 2
[7] = 24 h, 10 µM, compound concentration 10 uM, replicate 1
[8] = 24 h, 10 µM, compound concentration 10 uM, replicate 2
[9] = 48 h, 1 µM, compound concentration 1 uM, replicate 1
[10] = 48 h, 1 µM, compound concentration 1 uM, replicate 2
[11] = 48 h, 10 µM, compound concentration 10 uM, replicate 1
[12] = 48 h, 10 µM, compound concentration 10 uM, replicate 2

## Cc1nn(C)c2nc(NNC(=O)Nc3cc(Cl)nc(Cl)c3)cc(C(C)C)c12
[1]
  Population Apoptotic (%): 76%
  Population Fragmented Nuclei (%): 23%
  Population Healthy Nuclei (%): 66%
  Population Hoechst High Intensity Objects (%): 1%
  Population Membrane Permeable-Phenotype (%): 5%
  Population Mitochondria Different-Phenotype (%): 3%
  Population Mitotic Cells (%): 24%
  Population Normal (%): 98%
  Population Pyknosed Nuclei (%): 9%
  Population Tubulin-Different-Phenotype (%): 2%
  Total Cell Count: 268
[2]
  Population Apoptotic (%): 72%
  Population Fragmented Nuclei (%): 14%
  Population Healthy Nuclei (%): 76%
  Population Hoechst High Intensity Objects (%): 2%
  Population Membrane Permeable-Phenotype (%): 10%
  Population Mitochondria Different-Phenotype (%): 7%
  Population Mitotic Cells (%): 27%
  Population Normal (%): 97%
  Population Pyknosed Nuclei (%): 8%
  Population Tubulin-Different-Phenotype (%): 7%
  Total Cell Count: 131
[3]
  Population Apoptotic (%): 77%
  Population Fragmented Nuclei (%): 21%
  Population Healthy Nuclei (%): 56%
  Population Hoechst High Intensity Objects (%): 7%
  Population Membrane Permeable-Phenotype (%): 75%
  Population Mitochondria Different-Phenotype (%): 46%
  Population Mitotic Cells (%): 22%
  Population Normal (%): 92%
  Population Pyknosed Nuclei (%): 21%
  Population Tubulin-Different-Phenotype (%): 80%
  Total Cell Count: 222
[4]
  Population Apoptotic (%): 47%
  Population Fragmented Nuclei (%): 15%
  Population Healthy Nuclei (%): 63%
  Population Hoechst High Intensity Objects (%): 4%
  Population Membrane Permeable-Phenotype (%): 57%
  Population Mitochondria Different-Phenotype (%): 63%
  Population Mitotic Cells (%): 52%
  Population Normal (%): 95%
  Population Tubulin-Different-Phenotype (%): 77%
  Total Cell Count: 104
[5]
  Population Apoptotic (%): 80%
  Population Fragmented Nuclei (%): 20%
  Population Healthy Nuclei (%): 71%
  Population Hoechst High Intensity Objects (%): 0%
  Population Membrane Permeable-Phenotype (%): 4%
  Population Mitochondria Different-Phenotype (%): 2%
  Population Mitotic Cells (%): 19%
  Population Normal (%): 99%
  Population Pyknosed Nuclei (%): 8%
  Population Tubulin-Different-Phenotype (%): 1%
  Total Cell Count: 328
[6]
  Population Apoptotic (%): 93%
  Population Fragmented Nuclei (%): 17%
  Population Healthy Nuclei (%): 73%
  Population Hoechst High Intensity Objects (%): 2%
  Population Membrane Permeable-Phenotype (%): 9%
  Population Mitochondria Different-Phenotype (%): 4%
  Population Mitotic Cells (%): 6%
  Population Normal (%): 97%
  Population Pyknosed Nuclei (%): 9%
  Population Tubulin-Different-Phenotype (%): 4%
  Total Cell Count: 168
[7]
  Population Apoptotic (%): 78%
  Population Fragmented Nuclei (%): 19%
  Population Healthy Nuclei (%): 49%
  Population Hoechst High Intensity Objects (%): 5%
  Population Membrane Permeable-Phenotype (%): 69%
  Population Mitochondria Different-Phenotype (%): 58%
  Population Mitotic Cells (%): 21%
  Population Normal (%): 94%
  Population Pyknosed Nuclei (%): 31%
  Population Tubulin-Different-Phenotype (%): 77%
  Total Cell Count: 218
[8]
  Population Apoptotic (%): 69%
  Population Fragmented Nuclei (%): 16%
  Population Healthy Nuclei (%): 61%
  Population Hoechst High Intensity Objects (%): 2%
  Population Membrane Permeable-Phenotype (%): 42%
  Population Mitochondria Different-Phenotype (%): 51%
  Population Mitotic Cells (%): 30%
  Population Normal (%): 97%
  Population Pyknosed Nuclei (%): 21%
  Population Tubulin-Different-Phenotype (%): 57%
  Total Cell Count: 110
[9]
  Population Apoptotic (%): 88%
  Population Fragmented Nuclei (%): 17%
  Population Healthy Nuclei (%): 75%
  Population Hoechst High Intensity Objects (%): 2%
  Population Membrane Permeable-Phenotype (%): 4%
  Population Mitochondria Different-Phenotype (%): 3%
  Population Mitotic Cells (%): 11%
  Population Normal (%): 97%
  Population Pyknosed Nuclei (%): 7%
  Population Tubulin-Different-Phenotype (%): 2%
  Total Cell Count: 504
[10]
  Population Apoptotic (%): 86%
  Population Fragmented Nuclei (%): 21%
  Population Healthy Nuclei (%): 65%
  Population Hoechst High Intensity Objects (%): 1%
  Population Membrane Permeable-Phenotype (%): 8%
  Population Mitochondria Different-Phenotype (%): 4%
  Population Mitotic Cells (%): 13%
  Population Normal (%): 98%
  Population Pyknosed Nuclei (%): 12%
  Population Tubulin-Different-Phenotype (%): 5%
  Total Cell Count: 247
[11]
  Population Apoptotic (%): 83%
  Population Fragmented Nuclei (%): 24%
  Population Healthy Nuclei (%): 43%
  Population Hoechst High Intensity Objects (%): 9%
  Population Membrane Permeable-Phenotype (%): 51%
  Population Mitochondria Different-Phenotype (%): 46%
  Population Mitotic Cells (%): 16%
  Population Normal (%): 90%
  Population Pyknosed Nuclei (%): 32%
  Population Tubulin-Different-Phenotype (%): 49%
  Total Cell Count: 244
[12]
  Population Apoptotic (%): 80%
  Population Healthy Nuclei (%): 48%
  Population Hoechst High Intensity Objects (%): 6%
  Population Mitochondria Different-Phenotype (%): 63%
  Population Mitotic Cells (%): 20%
  Population Normal (%): 93%
  Population Pyknosed Nuclei (%): 27%
  Population Tubulin-Different-Phenotype (%): 57%
  Total Cell Count: 115

## C[C@@H]1CC(=O)Nc2cccc(-c3ccc4c(c3)c(-c3cnn(C)c3)nn4C)c2N1
[1]
  Population Apoptotic (%): 92%
  Population Fragmented Nuclei (%): 20%
  Population Healthy Nuclei (%): 73%
  Population Hoechst High Intensity Objects (%): 1%
  Population Membrane Permeable-Phenotype (%): 7%
  Population Mitochondria Different-Phenotype (%): 4%
  Population Mitotic Cells (%): 7%
  Population Normal (%): 98%
  Population Pyknosed Nuclei (%): 6%
  Population Tubulin-Different-Phenotype (%): 6%
  Total Cell Count: 233
[2]
  Population Apoptotic (%): 88%
  Population Fragmented Nuclei (%): 16%
  Population Healthy Nuclei (%): 75%
  Population Membrane Permeable-Phenotype (%): 5%
  Population Mitochondria Different-Phenotype (%): 2%
  Population Mitotic Cells (%): 11%
  Population Pyknosed Nuclei (%): 7%
  Population Tubulin-Different-Phenotype (%): 2%
  Total Cell Count: 116
[3]
  Population Apoptotic (%): 86%
  Population Fragmented Nuclei (%): 29%
  Population Healthy Nuclei (%): 58%
  Population Hoechst High Intensity Objects (%): 2%
  Population Membrane Permeable-Phenotype (%): 11%
  Population Mitochondria Different-Phenotype (%): 11%
  Population Mitotic Cells (%): 13%
  Population Normal (%): 97%
  Population Pyknosed Nuclei (%): 12%
  Population Tubulin-Different-Phenotype (%): 8%
  Total Cell Count: 235
[4]
  Population Apoptotic (%): 33%
  Population Fragmented Nuclei (%): 21%
  Population Healthy Nuclei (%): 74%
  Population Hoechst High Intensity Objects (%): 1%
  Population Membrane Permeable-Phenotype (%): 7%
  Population Mitochondria Different-Phenotype (%): 7%
  Population Mitotic Cells (%): 66%
  Population Normal (%): 98%
  Population Pyknosed Nuclei (%): 4%
  Total Cell Count: 76
[5]
  Population Apoptotic (%): 95%
  Population Fragmented Nuclei (%): 20%
  Population Healthy Nuclei (%): 71%
  Population Hoechst High Intensity Objects (%): 2%
  Population Membrane Permeable-Phenotype (%): 5%
  Population Mitochondria Different-Phenotype (%): 2%
  Population Mitotic Cells (%): 4%
  Population Normal (%): 97%
  Population Pyknosed Nuclei (%): 7%
  Population Tubulin-Different-Phenotype (%): 2%
  Total Cell Count: 294
[6]
  Population Apoptotic (%): 100%
  Population Fragmented Nuclei (%): 22%
  Population Healthy Nuclei (%): 74%
  Population Hoechst High Intensity Objects (%): 1%
  Population Membrane Permeable-Phenotype (%): 1%
  Population Mitochondria Different-Phenotype (%): 1%
  Population Mitotic Cells (%): 0%
  Population Normal (%): 98%
  Population Pyknosed Nuclei (%): 4%
  Population Tubulin-Different-Phenotype (%): 0%
  Total Cell Count: 152
[7]
  Population Apoptotic (%): 90%
  Population Fragmented Nuclei (%): 24%
  Population Healthy Nuclei (%): 63%
  Population Hoechst High Intensity Objects (%): 4%
  Population Membrane Permeable-Phenotype (%): 7%
  Population Mitochondria Different-Phenotype (%): 6%
  Population Mitotic Cells (%): 10%
  Population Normal (%): 95%
  Population Pyknosed Nuclei (%): 11%
  Population Tubulin-Different-Phenotype (%): 3%
  Total Cell Count: 266
[8]
  Population Apoptotic (%): 83%
  Population Fragmented Nuclei (%): 15%
  Population Healthy Nuclei (%): 78%
  Population Hoechst High Intensity Objects (%): 1%
  Population Membrane Permeable-Phenotype (%): 6%
  Population Mitochondria Different-Phenotype (%): 1%
  Population Mitotic Cells (%): 16%
  Population Normal (%): 98%
  Population Pyknosed Nuclei (%): 6%
  Population Tubulin-Different-Phenotype (%): 4%
  Total Cell Count: 97
[9]
  Population Apoptotic (%): 100%
  Population Fragmented Nuclei (%): 19%
  Population Healthy Nuclei (%): 73%
  Population Hoechst High Intensity Objects (%): 1%
  Population Membrane Permeable-Phenotype (%): 4%
  Population Mitochondria Different-Phenotype (%): 2%
  Population Mitotic Cells (%): 0%
  Population Normal (%): 98%
  Population Pyknosed Nuclei (%): 6%
  Population Tubulin-Different-Phenotype (%): 3%
  Total Cell Count: 437
[10]
  Population Fragmented Nuclei (%): 13%
  Population Healthy Nuclei (%): 77%
  Population Membrane Permeable-Phenotype (%): 2%
  Population Pyknosed Nuclei (%): 8%
  Population Tubulin-Different-Phenotype (%): 2%
  Total Cell Count: 224
[11]
  Population Apoptotic (%): 100%
  Population Fragmented Nuclei (%): 28%
  Population Healthy Nuclei (%): 65%
  Population Hoechst High Intensity Objects (%): 3%
  Population Membrane Permeable-Phenotype (%): 8%
  Population Mitochondria Different-Phenotype (%): 3%
  Population Mitotic Cells (%): 0%
  Population Normal (%): 96%
  Population Pyknosed Nuclei (%): 5%
  Population Tubulin-Different-Phenotype (%): 5%
  Total Cell Count: 394
[12]
  Population Fragmented Nuclei (%): 23%
  Population Healthy Nuclei (%): 71%
  Population Hoechst High Intensity Objects (%): 4%
  Population Membrane Permeable-Phenotype (%): 3%
  Population Mitochondria Different-Phenotype (%): 0%
  Population Normal (%): 95%
  Population Pyknosed Nuclei (%): 4%
  Population Tubulin-Different-Phenotype (%): 3%
  Total Cell Count: 149
